Assay results from ChEMBL document CHEMBL1143701, “O2-acetoxymethyl-protected diazeniumdiolate-based NSAIDs (NONO-NSAIDs): synthesis, nitric oxide release, and biological evaluation studies” (Bioorg Med Chem, 2007).

How the values were obtained:
Rattus norvegicus [1] = test: Antiinflammatory activity against carrageenan-induced rat paw edema in orally dosed rat after 3 hrs; format: functional; details: po, read-out: ID50 (the source's name)
[2] = Effect on nitric oxide release in presence of porcine liver esterase per mole using sievers […]; format: functional
In short: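 Porcine liver esterase (10 μL of suspension in 3.2 M ammonium sulfate) in 3 mL phosphate buffer pH 8.0; 10 μL of 46 or 77 mM DMSO stock injected; NO carried by nitrogen purge to chemiluminescence analyzer, quantified against calibration curve; time to 100% theoretical NO read graphically.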

[3] = Effect on nitric oxide release in pH 7.4 PBS buffer using sievers […]; format: functional
In short: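 Prodrug in DMSO (46 or 77 mM stock), 10 μL injected into 3 mL deoxygenated phosphate buffer pH 7.4 at 37 °C in sealed cell; NO swept by nitrogen purge to chemiluminescence analyzer calibrated with NO/He standards; mol NO/mol compound from integrated peak area; time to ~50% of theoretical NO read graphically.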

[4] = target: T1, Prostaglandin G/H synthase 1 (Ovis aries, UniProt P05979); test: Inhibition of ovine COX1 by enzyme immuno assay
T1 sequence (P05979 whole entry): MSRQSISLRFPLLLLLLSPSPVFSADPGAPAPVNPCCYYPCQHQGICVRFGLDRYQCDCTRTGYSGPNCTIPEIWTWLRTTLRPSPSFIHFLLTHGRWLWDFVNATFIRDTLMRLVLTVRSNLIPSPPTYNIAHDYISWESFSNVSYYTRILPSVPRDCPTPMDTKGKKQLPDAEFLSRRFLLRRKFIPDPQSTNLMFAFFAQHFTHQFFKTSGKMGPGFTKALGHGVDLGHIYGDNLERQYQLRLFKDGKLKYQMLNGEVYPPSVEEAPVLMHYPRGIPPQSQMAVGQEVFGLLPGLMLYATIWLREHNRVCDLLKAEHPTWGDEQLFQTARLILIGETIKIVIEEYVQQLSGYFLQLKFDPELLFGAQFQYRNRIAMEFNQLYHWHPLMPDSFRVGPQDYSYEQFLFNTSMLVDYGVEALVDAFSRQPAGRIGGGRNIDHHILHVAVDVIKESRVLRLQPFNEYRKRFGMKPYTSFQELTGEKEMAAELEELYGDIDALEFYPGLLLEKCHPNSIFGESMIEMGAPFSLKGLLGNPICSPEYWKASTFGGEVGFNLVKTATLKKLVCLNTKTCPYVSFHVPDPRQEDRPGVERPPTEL

Rattus norvegicus [5] = test: Gastric damage production in rat assessed as gastric ulcer index at 0.08 mmol/kg, po after 6 hrs; format: functional, Stomach
In short: (§1)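 Rats fasted 24 h (water allowed), given single oral dose suspended in 1.7 mL 1% methylcellulose; vehicle controls. Killed 6 h later by CO2; stomachs opened along greater curvature and ulcer lengths scored under magnifier. Ulcer index = total ulcer length (mm) summed over stomachs divided by animals (n = 4); mean ± SEM.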

Rattus norvegicus [6] = test: Gastric damage production in rat assessed as gastric ulcer index at 1.21 mmol/kg, po after 6 hrs; format: functional, Stomach; in short: as §1
Rattus norvegicus [7] = test: Gastric damage production in rat assessed as gastric ulcer index at 1.38 mmol/kg, po after 6 hrs; format: functional, Stomach; in short: as §1

Structure (SMILES) | ED50 (Rattus norvegicus [1]) [µmol/kg] | Activity [2] [mol/mol] | Activity [3] [mol/mol] | IC50 [4] [µM] | Activity (Rattus norvegicus [5]) | Activity (Rattus norvegicus [6]) | Activity (Rattus norvegicus [7])
COc1ccc2c(c1)c(CC(=O)OCCN(C)/[N+]([O-])=N/OCOC(C)=O)c(C)n2C(=O)c1ccc(Cl)cc1 | 20.3 | 2 | 0.9 | > 100 | 1.3 | – | –
CC(C)Cc1ccc(C(C)C(=O)O)cc1 (configuration not stated) [IBUPROFEN] | 327 | – | – | – | – | 45.8 | –
CC(=O)OCO/N=[N+](\[O-])N(C)CCO | – | 2 | 1 | – | – | – | –
CC(=O)Oc1ccccc1C(=O)O [ASPIRIN] | 714 | – | – | – | – | – | 57.4
CC(=O)OCO/N=[N+](\[O-])N(C)CCOC(=O)c1ccccc1OC(C)=O | 553 | 2 | 1 | > 100 | – | – | 0.84
CC(=O)OCO/N=[N+](\[O-])N(C)CCOC(=O)C(C)c1ccc(CC(C)C)cc1 (configuration not stated) | 175 | 2 | 1.1 | > 100 | – | 0 | –
COc1ccc2c(c1)c(CC(=O)O)c(C)n2C(=O)c1ccc(Cl)cc1 [INDOMETHACIN] | 11.7 | – | – | – | – | – | –
